DENV2 CPE rescue: protects cells from dengue virus 2 cytopathic effect. 350,000 tested, 1.7% active. DENV2-infected cells, cytopathic effect rescue, plate reader. CPE inhibition, % at 9.99 µM; in the data active = CPE inhibition above about 20%, passing the limit was not always enough; tested in BHK-21 cells;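 note: 0% = median of neutral control wells and 100% = median of positive control wells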
E-sel inducer: induces E-selectin expression in human endothelial cells. HUVEC E-selectin immunofluorescence imaging; normalized: neutral wells 0, TNF-alpha wells 100. activation, % at 7.58 µM. 260,000 tested, 0.37% active;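 active = mean E-selectin-positive cell signal at least 10% of the positive control, reached in at least 60% of replicates, without over 20% cell loss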
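Material: HUVEC primary endothelial cells; Amount: 3,000 cells per well; Dosing: single concentration; Medium: EGM-2 growth medium on 0.1% gelatin-coated wells; Read-out basis: percent E-selectin-positive cells; Signal: immunofluorescence imaging; Control set: TNF-alpha, DMSO.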
FGF22 binding: binders of recombinant human FGF22 by thermal shift. SYPRO orange fluorescence; percent of sucrose octasulfate shift, DMSO zero. activity (Tm shift, normalised), % at 9.99 µM. 340,000 tested, 1.5% active. Q9HCT0;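 active = mean Tm shift, scaled 0 neutral to 100 positive control, at about 1.3% or above, every replicate too, limit read from the data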
Target sequence (Q9HCT0 whole entry, looked up): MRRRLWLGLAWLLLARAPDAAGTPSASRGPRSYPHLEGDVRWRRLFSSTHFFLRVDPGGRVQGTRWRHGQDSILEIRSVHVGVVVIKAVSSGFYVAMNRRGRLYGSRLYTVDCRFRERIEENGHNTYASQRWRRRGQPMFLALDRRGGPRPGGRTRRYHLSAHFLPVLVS
ERAP1 HTS inh: blocks human ERAP1 aminopeptidase activity; recombinant ERAP1, Leu-AMC fluorescence, 60 min; inhibition, % at 10.7 µM; 340,000 tested, 0.15% active; Q9NZ08;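 active = mean replicate inhibition of at least 30%, or all replicates individually reaching that 30% level; inactive = mean below 30% and not every replicate reaching it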;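 note: 0% = neutral control wells and 100% = L-leucinethiol positive control wells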
CFTR F508del cor: correctors of CFTR F508del function in bronchial epithelial cells | AID 720511 | CFBE cells, YFP halide quenching; stimulated with forskolin plus potentiator P3; % fluorescence drop versus neutral controls | 350,000 tested, 0.36% active | activity (quench increase), % at 7.58 µM;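 active = mean added fluorescence quench of at least 8% versus neutral control, with both replicates also reaching 8%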;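 note: cells transiently co-express mutant CFTR-F508del with the halide-sensitive YFP; corrector assay measuring rescue of mutant channel to the surface after 24 h compound exposure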
Active calls of the source: *. Hits are enriched below; roughly 3.7% of the tested compounds scored in any of these assays.

What do the screens show for `C[C@@H]1CN([C@@H](C)CO)C(=O)c2cc(-c3ccccc3)cnc2O[C@H]1CN(C)C`?
DENV2 CPE rescue: 12; E-sel inducer: 0; FGF22 binding: 0; ERAP1 HTS inh: -3; CFTR F508del cor: -2

How did CC#CCOCC1CN(C)C(=O)O1 (configuration not stated) do in these assays?
DENV2 CPE rescue: -6; E-sel inducer: 0; FGF22 binding: 43*; ERAP1 HTS inh: -1; CFTR F508del cor: -4

Results for C[C@H](CO)N1C[C@H](C)[C@@H](CN(C)S(=O)(=O)c2ccc(Cl)cc2)Oc2ccc(NC(=O)NC3CCCCC3)cc2C1=O ?
DENV2 CPE rescue: 3; E-sel inducer: 13; FGF22 binding: 0; ERAP1 HTS inh: 0; CFTR F508del cor: -3

Results for Cc1noc(C)c1S(=O)(=O)Nc1ccc2c(c1)CC(=O)N([C@@H](C)CO)C[C@@H](C)[C@H](CN(C)Cc1ccc3c(c1)OCO3)O2 ?
DENV2 CPE rescue: -5; FGF22 binding: 0; ERAP1 HTS inh: 0; CFTR F508del cor: -3

What do the screens show for `CC1=NOC(=O)/C1=C\c1ccc(-c2ccc(Br)cc2C(=O)O)o1`?
DENV2 CPE rescue: -10; FGF22 binding: 1; ERAP1 HTS inh: 38*; CFTR F508del cor: -1

Results for NC(=O)[C@@H]1CC2(CC(c3cccc(NC(=O)COc4ccc(Cl)cc4)c3)=NO2)CN1C(=O)COc1ccc(Cl)cc1 (some centres not stated) ?
DENV2 CPE rescue: inconclusive; E-sel inducer: 0; FGF22 binding: 0; ERAP1 HTS inh: -3; CFTR F508del cor: 0

What do the screens show for `CCc1nnc(NC(=O)CSc2nnc(-c3ccco3)o2)s1`?
DENV2 CPE rescue: 4; FGF22 binding: 0; ERAP1 HTS inh: 2; CFTR F508del cor: -3

How did Cc1cc2oc(=O)cc(-c3ccccc3)c2c(C)c1-c1ccc(O)cc1 do in these assays?
DENV2 CPE rescue: 10; FGF22 binding: 0; CFTR F508del cor: 9.2*

How did COc1cccc(N(CC(=O)NCC2CCCO2)C(=O)CNS(=O)(=O)c2ccccc2)c1 (configuration not stated) do in these assays?
DENV2 CPE rescue: -3; E-sel inducer: 0; FGF22 binding: 44*; ERAP1 HTS inh: -3; CFTR F508del cor: 2

How did CC(C)CC1C(=O)N(Cc2cn(Cc3ccco3)nn2)CCS(=O)(=O)N1Cc1ccc(-c2ccc(Cl)cc2)cc1 (configuration not stated) do in these assays?
DENV2 CPE rescue: 23*; FGF22 binding: 0; ERAP1 HTS inh: -3; CFTR F508del cor: -5

What do the screens show for `Nc1ncccc1C(=O)OCC(=O)N1CCN(S(=O)(=O)c2ccc(Cl)cc2)CC1`?
DENV2 CPE rescue: 45*; E-sel inducer: 0; FGF22 binding: 0; ERAP1 HTS inh: -1; CFTR F508del cor: 3

Results for COc1ccc2ccc3cccc[n+]3c2c1 ?
DENV2 CPE rescue: -1; FGF22 binding: 0; ERAP1 HTS inh: 43*; CFTR F508del cor: 1

Results for CCCCCCCCN1C(=O)[C@H](CC(=O)NCCC(C)C)C[C@@]2(C(=O)OCC)CCCC=C12 ?
DENV2 CPE rescue: 20*; FGF22 binding: 0; ERAP1 HTS inh: -3; CFTR F508del cor: -5

What do the screens show for `O=C(N[C@@H](Cc1c[nH]c2ccccc12)C(=O)O)c1ccc(Cl)cc1`?
DENV2 CPE rescue: -6; E-sel inducer: 0; FGF22 binding: 44*; ERAP1 HTS inh: 6; CFTR F508del cor: -1

Results for C[C@@H](NC(=O)C[C@@H]1CC[C@H]2[C@@H](COC[C@@H](O)CN2Cc2cc(F)ccc2F)O1)c1ccccc1 ?
E-sel inducer: 0; FGF22 binding: 0; ERAP1 HTS inh: 0; CFTR F508del cor: 3

Results for O=C(NC1CCCC1)N[C@H]1C=C[C@H](CC(=O)N2CCOCC2)O[C@H]1CO ?
DENV2 CPE rescue: 57*; E-sel inducer: 1; FGF22 binding: 0; ERAP1 HTS inh: 0; CFTR F508del cor: 0

What do the screens show for `OC(COc1ccc2c(c1)OCO2)CN1CCCCC1` (configuration not stated)?
DENV2 CPE rescue: 3; FGF22 binding: 44*; ERAP1 HTS inh: -4; CFTR F508del cor: -1

Results for Cc1noc(C)c1NC(=O)Nc1ccc2c(c1)C(=O)N([C@@H](C)CO)C[C@@H](C)[C@H](CN(C)Cc1ccccc1)O2 ?
DENV2 CPE rescue: 9; E-sel inducer: 0; FGF22 binding: -1; ERAP1 HTS inh: 3; CFTR F508del cor: 0

Results for CCCN1C[C@H](C)[C@H](OC)CN(C)C(=O)c2cc(NC(=O)NC3CCCCC3)ccc2OC[C@H]1C ?
DENV2 CPE rescue: 7; E-sel inducer: 0; FGF22 binding: 0; ERAP1 HTS inh: -1; CFTR F508del cor: -2

How did Cc1ccc(S(=O)(=O)N(C)C[C@H]2OCCCC[C@@H](C)Oc3ccc(NC(=O)NC(C)C)cc3C(=O)N([C@@H](C)CO)C[C@H]2C)cc1 do in these assays?
DENV2 CPE rescue: 12; E-sel inducer: 0; ERAP1 HTS inh: 1; CFTR F508del cor: 3

What do the screens show for `CCCC#Cc1ccc2c(c1)O[C@@H](CN(C)Cc1cccnc1)[C@H](C)CN([C@@H](C)CO)S2(=O)=O`?
DENV2 CPE rescue: -12; E-sel inducer: 0; FGF22 binding: 0; ERAP1 HTS inh: 3

How did CO[C@@H]1CN(C)C(=O)c2ccc(NC(C)=O)cc2OC[C@@H](C)N(S(C)(=O)=O)C[C@H]1C do in these assays?
DENV2 CPE rescue: 94*; E-sel inducer: 0; FGF22 binding: 0; ERAP1 HTS inh: 0

How did COc1cccc(CNC(=O)[C@@H]2[C@@H](CO)[C@@H]3Cn4c(ccc(C5=CCCCC5)c4=O)[C@H]2N3)c1 do in these assays?
DENV2 CPE rescue: 8; E-sel inducer: 0; FGF22 binding: 0; ERAP1 HTS inh: -1; CFTR F508del cor: 1

Results for O=C(N/N=C/c1cc(Br)c(Br)s1)c1ccncc1 ?
DENV2 CPE rescue: inconclusive; E-sel inducer: 0; FGF22 binding: 44*; ERAP1 HTS inh: 1; CFTR F508del cor: 1

Results for COc1ccc(CNc2ncnc3c2[nH]c2ccccc23)cc1 ?
DENV2 CPE rescue: -12; FGF22 binding: 1; ERAP1 HTS inh: -7; CFTR F508del cor: 4

What do the screens show for `COc1ccc(S(=O)(=O)N(C)C[C@H]2Oc3ccc(NS(=O)(=O)c4cn(C)cn4)cc3CC(=O)N([C@H](C)CO)C[C@@H]2C)cc1`?
DENV2 CPE rescue: 5; E-sel inducer: 0; FGF22 binding: 0; ERAP1 HTS inh: -2; CFTR F508del cor: -3

How did C/C(=N\NC(=O)c1cc(C(C)C)[nH]n1)c1ccco1 do in these assays?
DENV2 CPE rescue: 0; E-sel inducer: 27*; FGF22 binding: 0; ERAP1 HTS inh: -1

High-throughput results as filed in PubChem BioAssay.
